Values after ≈ are worked out from the molar mass of the structure shown. Active and inactive are the calls of the source. The calls are words filed in the database; no cut-off is given here.
What was measured:
Escherichia coli [1] = experiment: Antibacterial activity against Escherichia coli ATCC 15224 at 40 mg/mL after 24 hrs by disc diffusion method; assay type: functional; conditions: ATCC 15224, 24 h, read-out: DIZ
Summary of the method: (§1)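 Disc diffusion. Strains grown in nutrient broth at 37 °C for 24 h. 1% culture (about 10^6 CFU/mL) mixed into nutrient agar at 45 °C and poured. 4 mm paper discs received compound at 40 mg/mL stock in DMSO; final concentrations tested were […]. DMSO served as negative control, roxithromycin and cefixime as positive controls. Triplicate plates incubated at 37 °C for 24 h. Complete-inhibition zone diameter (mm) recorded as the mean of 3.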

Staphylococcus aureus [2] = experiment: Antibacterial activity against Staphylococcus aureus ATCC 6538 at 40 mg/mL after 24 hrs by disc diffusion method; assay type: functional; conditions: ATCC 6538, 24 h, read-out: DIZ; summary of the method: as §1
Klebsiella aerogenes = experiment: Antibacterial activity against Enterobacter aerogenes ATCC 13048 at 40 mg/mL after 24 hrs by disc diffusion method; assay type: functional; conditions: ATCC 13048, 24 h, read-out: DIZ; summary of the method: as §1
Salmonella typhimurium [3] = experiment: Antibacterial activity against Salmonella typhimurium ATCC 14028 at 40 mg/mL after 24 hrs by disc diffusion method; assay type: functional, Salmonella enterica subsp. enterica serovar Typhimurium; conditions: Salmonella enterica, ATCC 14028, 24 h; read-out: DIZ; summary of the method: as §1
[4] = system: Bordetella bronchiseptica; experiment: Antibacterial activity against Bordetella bronchiseptica ATCC 4617 at 40 mg/mL after 24 hrs by disc diffusion method; assay type: functional; conditions: ATCC 4617, 24 h, read-out: DIZ; summary of the method: as §1
Bacillus spizizenii [5] = experiment: Antibacterial activity against Bacillus subtilis ATCC 6633 at 40 mg/mL after 24 hrs by disc diffusion method; assay type: functional; conditions: ATCC 6633, 24 h, read-out: DIZ; summary of the method: as §1
Escherichia coli [6] = experiment: Antibacterial activity against Escherichia coli ATCC 15224 after 18 hrs by microdilution method; assay type: functional; conditions: ATCC 15224, 18 h
Summary of the method: (§2)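 Broth microdilution. Twofold dilutions in culture broth at […]. Each well inoculated with bacterial suspension (10^8 CFU/mL, about 10^5 CFU/well). Sterility control and growth control (broth plus DMSO) included. Incubated at 36 °C for 18 h, in triplicate. MIC taken as the lowest concentration inhibiting growth, given in micrograms per mL.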

Staphylococcus aureus [7] = experiment: Antibacterial activity against Staphylococcus aureus ATCC 6538 after 18 hrs by microdilution method; assay type: functional; conditions: ATCC 6538, 18 h; summary of the method: as §2
Salmonella typhimurium [8] = experiment: Antibacterial activity against Salmonella typhimurium ATCC 14028 after 18 hrs by microdilution method; assay type: functional, Salmonella enterica subsp. enterica serovar Typhimurium; conditions: Salmonella enterica, ATCC 14028, 18 h; summary of the method: as §2
[9] = system: Bordetella bronchiseptica; experiment: Antibacterial activity against Bordetella bronchiseptica ATCC 4617 after 18 hrs by microdilution method; assay type: functional; conditions: ATCC 4617, 18 h; summary of the method: as §2
Bacillus spizizenii [10] = experiment: Antibacterial activity against Bacillus subtilis ATCC 6633 after 18 hrs by microdilution method; assay type: functional; conditions: ATCC 6633, 18 h; summary of the method: as §2
Aspergillus niger = experiment: Antifungal activity against Aspergillus niger FCBP 0198 at 40 mg/mL after 7 days by disc diffusion method; assay type: functional; conditions: FCBP 0198, 168 h, read-out: DIZ
Summary of the method: (§3)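 Disc diffusion on SDA. Fungi cultured at 28 °C for 24 h. 4 mm discs received compound at 40 mg/mL stock in DMSO. DMSO served as negative control, terbinafine as positive control. Plates incubated at 28 °C for 7 days. Growth diameter (mm) measured and inhibition calculated against the negative control. MIC taken as the lowest concentration with no growth.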

Aspergillus fumigatus = experiment: Antifungal activity against Aspergillus fumigatus FCBP 66 at 40 mg/mL after 7 days by disc diffusion method; assay type: functional; conditions: FCBP 66, 168 h, read-out: DIZ; summary of the method: as §3
Aspergillus flavus = experiment: Antifungal activity against Aspergillus flavus FCBP 0064 at 40 mg/mL after 7 days by disc diffusion method; assay type: functional; conditions: FCBP 0064, 168 h, read-out: DIZ; summary of the method: as §3
Mucor = experiment: Antifungal activity against Mucor FCBP 0400 at 40 mg/mL after 7 days by disc diffusion method; assay type: functional; conditions: FCBP 0400, 168 h, read-out: DIZ; summary of the method: as §3
Artemia salina = experiment: Cytotoxicity in brine shrimp assessed as mortality after 24 hrs; assay type: functional; conditions: read-out: LD50 (the source's name)
[11] = system: Agrobacterium tumefaciens; experiment: Antitumor activity against Agrobacterium tumefaciens -induced tumor at 1000 ug/ml after 21 days by potato disc bioassay technique; assay type: functional
Summary of the method: (§4)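 Potato disc assay with 48 h culture of A. tumefaciens At-10. Inoculum contained compound at […]. Red-skinned potatoes sterilized in 0.1% HgCl2; 8 mm × 4 mm discs placed ten per 1.5% agar plate, […] each. Incubated at 28 °C in the dark for 21 days, in triplicate. Discs stained with Lugol's and tumors counted. Percent inhibition calculated against the negative control.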

[12] = system: Agrobacterium tumefaciens; experiment: Antitumor activity against Agrobacterium tumefaciens -induced tumor at 100 ug/ml after 21 days by potato disc bioassay technique; assay type: functional; summary of the method: as §4
[13] = system: Agrobacterium tumefaciens; experiment: Antitumor activity against Agrobacterium tumefaciens -induced tumor at 10 ug/ml after 21 days by potato disc bioassay technique; assay type: functional; summary of the method: as §4
[14] = system: Agrobacterium tumefaciens; experiment: Antitumor activity against Agrobacterium tumefaciens -induced tumor after 21 days by potato disc bioassay technique; assay type: functional, organism-based; conditions: 504 h; summary of the method: as §4
Escherichia coli [15] = experiment: Induction of Escherichia coli pBR322 DNA damage assessed as open circular form at 1000 ug/ml after 60 mins by gel electrophoresis
Escherichia coli [16] = experiment: Induction of Escherichia coli pBR322 DNA damage assessed as open circular form at 100 ug/ml after 60 mins by gel electrophoresis
Escherichia coli [17] = experiment: Induction of Escherichia coli pBR322 DNA damage assessed as open circular form at 10 ug/ml after 60 mins by gel electrophoresis
Escherichia coli [18] = experiment: Induction of Escherichia coli pBR322 DNA damage assessed as open circular form at 1 ug/ml after 60 mins by gel electrophoresis
Leishmania major = experiment: Antileishmanial activity against Leishmania major kwh 23 after 72 hrs using neobar counting by microscopy; assay type: functional, organism-based; conditions: kwh 23, 72 h
Summary of the method: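 Leishmania major promastigotes grown 7 days at 24 °C in medium 199 with 10% FBS. Samples as 10,000 ppm DMSO stocks, added to reach 200 ppm in the first row and serially diluted in 96-well plates, DMSO kept <5%. DMSO negative and amphotericin B positive controls. Incubated 72 h at 24 °C. Mortality counted in a counting chamber by light microscopy. Run 3 times. IC50 is the concentration giving 50% parasite reduction.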

## COc1ccccc1NC(=O)CCC(=O)O
Escherichia coli [1]
  zone of inhibition at 40000 µg/mL: 16 mm
Staphylococcus aureus [2]
  zone of inhibition at 40000 µg/mL: 11 mm
Klebsiella aerogenes
  zone of inhibition at 40000 µg/mL: 0 mm
Salmonella typhimurium [3]
  zone of inhibition at 40000 µg/mL: 8 mm
[4]
  zone of inhibition at 40000 µg/mL: 9 mm
Bacillus spizizenii [5]
  zone of inhibition at 40000 µg/mL: 10 mm
Escherichia coli [6]
  MIC: 100 µg/mL (≈ 448 µM)
Staphylococcus aureus [7]
  MIC: 100 µg/mL (≈ 448 µM)
Salmonella typhimurium [8]
  MIC: 200 µg/mL (≈ 896 µM)
[9]
  MIC: 200 µg/mL (≈ 896 µM)
Bacillus spizizenii [10]
  MIC: 200 µg/mL (≈ 896 µM)
Aspergillus niger
  zone of inhibition at 40000 µg/mL: 0 mm
Aspergillus fumigatus
  zone of inhibition at 40000 µg/mL: 0 mm
Aspergillus flavus
  zone of inhibition at 40000 µg/mL: 0 mm
Mucor
  zone of inhibition at 40000 µg/mL: 0 mm
Artemia salina
  LC50: 192 µg/mL (≈ 861 µM)
[11]
  Activity: 62.64%
[12]
  Activity: 31.14%
[13]
  Activity: 5.63%
[14]
  IC50: 410 µg/mL (≈ 1840 µM)
Escherichia coli [15]
  Activity: inactive
Escherichia coli [16]
  Activity: inactive
Escherichia coli [17]
  Activity: inactive
Escherichia coli [18]
  Activity: inactive
Leishmania major
  IC50: 0.00342 µg/mL (≈ 0.0153 µM)
